Values after ≈ are worked out from the molar mass of the structure shown.
How the values were obtained:
[1] = tested on: Mycobacterium tuberculosis; assay: Antitubercular activity against Mycobacterium tuberculosis H37Ra assessed as bacterial growth inhibition at 50 to 100 ug/ml by MABA relative to control; format: functional
[2] = Cytotoxicity against human MRC5 cells assessed as reduction in cell viability by MTT assay; format: cell-based
Method in brief: (§1)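 Viability read by the standard formazan (MTT) method. CC50 is the concentration giving a 50% decrease in cell viability, reported in µM as CC50±SD.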

[3] = Cytotoxicity against human A549 cells assessed as reduction in cell viability by MTT assay; format: cell-based; method in brief: as §1
[4] = tested on: Mycobacterium tuberculosis; assay: Antitubercular activity against Mycobacterium tuberculosis H37Ra assessed as bacterial growth inhibition by MABA; format: functional
Method in brief: (§2)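 Whole-cell growth inhibition of Mycobacterium bovis and M. tuberculosis H37Ra, read quantitatively by Microplate Alamar Blue Assay (alamar blue reagent). Compounds were tested across 1 to 100 µg/ml. Activity was expressed as MIC50 (µg/ml) from this concentration series.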

[5] = Cytotoxicity against African green monkey Vero cells assessed as reduction in cell viability by MTT assay; format: cell-based; conditions: chlorocebus sabaeus; method in brief: as §1
[6] = tested on: Mycobacterium tuberculosis; assay: Antitubercular activity against Mycobacterium tuberculosis H37Ra assessed as bacterial growth inhibition at 100 ug/ml by MABA relative to control; format: functional; conditions: read-out: GI
[7] = tested on: Mycobacterium tuberculosis; assay: Antitubercular activity against Mycobacterium tuberculosis H37Ra assessed as bacterial growth inhibition at 1 to 5 ug/ml by MABA relative to control; format: functional
[8] = tested on: Mycobacterium tuberculosis; assay: Antitubercular activity against Mycobacterium tuberculosis H37Ra assessed as bacterial growth inhibition by MABA relative to control; format: functional; method in brief: as §2
[9] = tested on: Mycobacterium tuberculosis; assay: Antitubercular activity against Mycobacterium tuberculosis H37Ra assessed as bacterial growth inhibition at 10 ug/ml by MABA relative to control; format: functional; conditions: read-out: GI
[10] = tested on: Mycobacterium tuberculosis; assay: Antitubercular activity against Mycobacterium tuberculosis H37Ra assessed as bacterial growth inhibition at 50 ug/ml by MABA relative to control; format: functional; conditions: read-out: GI
[11] = tested on: Mycobacterium tuberculosis; assay: Antitubercular activity against Mycobacterium tuberculosis H37Ra assessed as bacterial growth inhibition at 25 ug/ml by MABA relative to control; format: functional; conditions: read-out: GI
[12] = tested on: Mycobacterium tuberculosis; assay: Antitubercular activity against Mycobacterium tuberculosis H37Ra assessed as bacterial growth inhibition at 5 ug/ml by MABA relative to control; format: functional; conditions: read-out: GI
[13] = tested on: Mycobacterium tuberculosis; assay: Antitubercular activity against Mycobacterium tuberculosis H37Ra assessed as bacterial growth inhibition at 1 ug/ml by MABA relative to control; format: functional; conditions: read-out: GI

Structure (SMILES) | growth inhibition (GI) [1] | CC50 [2] | CC50 [3] | MIC50 [4] | CC50 [5] | inhibition of growth at 100 µg/mL [6] | growth inhibition (GI) [7] | growth inhibition (GI) [8] | inhibition of growth at 10 µg/mL [9] | inhibition of growth at 50 µg/mL [10] | inhibition of growth at 25 µg/mL [11] | inhibition of growth at 5 µg/mL [12] | inhibition of growth at 1 µg/mL [13]
O=c1[nH]cc(C#Cc2ccccc2)c(=O)[nH]1 | 90% | 75.1 µM | 248 µM | 18.2 µg/mL (≈ 85.8 µM) | 254 µM |  |  |  |  |  |  |  | 
O=c1[nH]cc(C#CC2CCCCC2)c(=O)[nH]1 |  | 62.8 µM | 245 µM | 2.8 µg/mL (≈ 12.8 µM) | 247 µM | 90% | 50% |  |  |  |  |  | 
CCCCCCC#Cc1c[nH]c(=O)[nH]c1=O |  | 94.9 µM | 249 µM |  | 250 µM |  |  | 0% |  |  |  |  | 
O=c1[nH]c(=O)n([C@@H]2O[C@H](CO)[C@@H](O)[C@H]2O)cc1C#CC1CC1 |  | 24.2 µM | 115 µM |  | 133 µM | 90% | 50% |  | 70% |  |  |  | 
CCCCCCC#Cc1cn([C@@H]2O[C@H](CO)[C@@H](O)[C@H]2O)c(=O)[nH]c1=O |  | 15.7 µM | 87.2 µM | < 50 µg/mL | 111 µM | 90% |  |  | 0% |  |  |  | 
CC#Cc1c[nH]c(=O)[nH]c1=O |  | 117 µM | 256 µM |  | 262 µM |  |  | 0% |  |  |  |  | 
CCC#Cc1c[nH]c(=O)[nH]c1=O |  | 120 µM | 253 µM |  | 263 µM |  |  | 0% |  |  |  |  | 
O=c1[nH]c(=O)n([C@@H]2O[C@H](CO)[C@@H](O)[C@H]2O)cc1C#CC(O)c1ccccc1 (stereo not given in full) |  | 0.9 µM | 34.2 µM | 1.1 µg/mL (≈ 2.94 µM) | 65.4 µM |  | 100% |  |  |  |  |  | 
CCCCC#Cc1c[nH]c(=O)[nH]c1=O |  | 113 µM | 250 µM |  | 253 µM |  |  | 0% |  |  |  |  | 
O=c1[nH]cc(C#CC2CC2)c(=O)[nH]1 |  | 101 µM | 251 µM | 5.2 µg/mL (≈ 29.5 µM) | 252 µM | 90% |  |  |  | 70% |  |  | 
O=c1[nH]c(=O)n([C@@H]2O[C@H](CO)[C@@H](O)[C@H]2O)cc1C#Cc1ccccc1 | 90% | 1.2 µM | 42.5 µM | 3.2 µg/mL (≈ 9.29 µM) | 78.4 µM |  | 50% |  | 70% |  |  |  | 
CCCCC#Cc1cn([C@@H]2O[C@H](CO)[C@@H](O)[C@H]2O)c(=O)[nH]c1=O |  | 11.6 µM | 83.2 µM | 50 µg/mL (≈ 154 µM) | 103 µM | 90% |  |  | 10% | 50% |  |  | 
C[Si](C)(C)C#Cc1c[nH]c(=O)[nH]c1=O |  | 124 µM | 268 µM | 100 µg/mL (≈ 480 µM) | 270 µM | 50% |  |  |  |  |  |  | 
O=c1[nH]cc(C#CC(O)c2ccccc2)c(=O)[nH]1 (stereo not given) | 90% | 38.4 µM | 237 µM | 2.9 µg/mL (≈ 12 µM) | 242 µM |  | 50% |  | 75% |  |  |  | 
O=c1[nH]c(=O)n([C@@H]2O[C@H](CO)[C@@H](O)[C@H]2O)cc1C#CC1CCCCC1 |  | 36.8 µM | 127 µM | 18.9 µg/mL (≈ 53.9 µM) | 148 µM |  | 10% |  |  | 70% | 55% |  | 
N[C@@H]1CONC1=O [CYCLOSERINE] |  |  |  | 5.2 µg/mL (≈ 50.9 µM) |  |  |  |  | 67% |  |  | 50% | 
NNC(=O)c1ccncc1 [ISONIAZID] |  |  |  | 0.8 µg/mL (≈ 5.83 µM) |  |  |  |  |  |  |  |  | 100%
CO[C@H]1/C=C/O[C@@]2(C)Oc3c(C)c(O)c4c(O)c(c(/C=N/N5CCN(C)CC5)c(O)c4c3C2=O)NC(=O)/C(C)=C\C=C\[C@H](C)[C@H](O)[C@@H](C)[C@@H](O)[C@@H](C)[C@H](OC(C)=O)[C@@H]1C [RIFAMPIN] |  |  |  | 0.7 µg/mL (≈ 0.851 µM) |  |  |  |  |  |  |  |  | 100%

Source: ChEMBL document CHEMBL4622950, “The synthesis and antituberculosis activity of 5-alkynyl uracil derivatives” (Bioorg Med Chem Lett, 2020)
